Tests used:
Format in all cases: functional, cell-based
[1] = Antiproliferative activity against mouse +SA cells by MTT assay; conditions: +SA cell
Procedure, shortened: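 Mouse +SA mammary epithelial cells in serum-free DMEM/F12 with BSA, transferrin, insulin and EGF. Compounds from DMSO stock conjugated to BSA (overnight, 37 °C); 0–40 µM, final DMSO <0.1%. MTT 0.42 mg/mL for 4 h at 37 °C, isopropanol solubilization, OD 570 nm. Cell number from a standard curve; IC50 by non-linear regression.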

[2] = tested on: MCF7; test: Antiproliferative activity against human MCF7 cells by MTT assay
Procedure, shortened: (§1)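 Cells plated at 8 × 10^3/well (MDA-MB-231) or 10^4/well (MCF7) in 96-well plates. Compounds fed in media with 5% FBS (MDA-MB-231) or 1% FBS (MCF7). MTT read-out of viable cells.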

[3] = tested on: MDA-MB-231; test: Antiproliferative activity against human MDA-MB-231 cells by MTT assay; procedure, shortened: as §1
[4] = tested on: MDA-MB-231; test: Antimigratory activity against human MDA-MB-231 cells after 24 hrs by wound-healing assay; conditions: MDA-MB-231, 24 h
Procedure, shortened: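 MDA-MB-231 in RPMI 1640 with 10% FBS grown to >95% confluent monolayer, scratched with a pipette tip and washed. Then 24 h exposure in 0.5% serum at five non-toxic concentrations in DMSO, triplicate, DMSO as negative control. Diff Quick fixed and stained; migrated cells counted in ≥3 random 40× fields. IC50 = concentration inhibiting migration of 50% of cells.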

SMILES | IC50 [1] [µM] | IC50 [2] [µM] | IC50 [3] [µM] | IC50 [4] [µM]
CC(C)=CCC/C(C)=C/CC/C(C)=C/CC[C@]1(C)CCc2c3c(c(C)c(C)c2O1)OCN(Cc1cccc([N+](=O)[O-])c1)C3 | 24.6 |  |  | 
CC(C)=CCC/C(C)=C/CC/C(C)=C/CC[C@]1(C)CCc2c3c(cc(C)c2O1)OCN(Cc1cccc([N+](=O)[O-])c1)C3 | 29.1 |  |  | 
C=CCN1COc2c(C)c(C)c3c(c2C1)CC[C@@](C)(CC/C=C(\C)CC/C=C(\C)CCC=C(C)C)O3 | 11.6 |  |  | 
CC(C)=CCC/C(C)=C/CC/C(C)=C/CC[C@]1(C)CCc2c3c(c(C)c(C)c2O1)OCN(CCCCC(=O)O)C3 | 1.8 |  |  | 
CC(C)=CCC/C(C)=C/CC/C(C)=C/CC[C@]1(C)CCc2c(CO)c(O)cc(C)c2O1 | > 20 |  |  | 
CC(C)=CCC/C(C)=C/CC/C(C)=C/CC[C@]1(C)CCc2c3c(c(C)c(C)c2O1)OCN(CCO)C3 | 1.7 |  |  | 
CC(C)=CCC/C(C)=C/CC/C(C)=C/CC[C@]1(C)CCc2c3c(c(C)c(C)c2O1)OCN(Cc1ccccc1)C3 | 2 | > 20 | 27.3 | 
CC(C)=CCC/C(C)=C/CC/C(C)=C/CC[C@]1(C)CCc2c3c(cc(C)c2O1)OCN(CCO)C3 | 4.2 | 6 | > 5 | 1.3
CC(C)=CCC/C(C)=C/CC/C(C)=C/CC[C@]1(C)CCc2c3c(cc(C)c2O1)OCN(C)C3 | 1.3 |  |  | 
CC(C)=CCC/C(C)=C/CC/C(C)=C/CC[C@]1(C)CCc2c3c(c(C)c(C)c2O1)OCN(CCCO)C3 | 2.5 | > 20 | 9.6 | 8.1
CC(C)=CCC/C(C)=C/CC/C(C)=C/CC[C@]1(C)CCc2c3c(c(C)c(C)c2O1)OCN(C)C3 | 2.2 |  |  | 
CC(C)=CCC/C(C)=C/CC/C(C)=C/CC[C@]1(C)CCc2c(CO)c(O)c(C)c(C)c2O1 | 2.6 |  |  | 
CC(C)=CCC/C(C)=C/CC/C(C)=C/CC[C@]1(C)CCc2c3c(c(C)c(C)c2O1)OCN(CC1CCNCC1)C3 | 4.6 | > 20 | 0.8 | 
CC(C)=CCC/C(C)=C/CC/C(C)=C/CC[C@]1(C)CCc2cc3c(c(C)c2O1)CN(CCO)CO3 | 0.96 |  |  | 
CCOC(CCN1COc2c(C)c(C)c3c(c2C1)CC[C@@](C)(CC/C=C(\C)CC/C=C(\C)CCC=C(C)C)O3)OCC | 9.3 |  |  | 
CCOC(CCN1COc2cc(C)c3c(c2C1)CC[C@@](C)(CC/C=C(\C)CC/C=C(\C)CCC=C(C)C)O3)OCC | 1 |  |  | 
CC(C)=CCC/C(C)=C/CC/C(C)=C/CC[C@]1(C)CCc2c3c(c(C)c(C)c2O1)OCN(CCCCCC(=O)O)C3 | 5 |  |  | 
CC(C)=CCC/C(C)=C/CC/C(C)=C/CC[C@]1(C)CCc2c3c(c(C)c(C)c2O1)OCN(C1CCN(Cc2ccccc2)CC1)C3 | 8.7 |  |  | 
CC(C)=CCC/C(C)=C/CC/C(C)=C/CC[C@]1(C)CCc2cc(O)cc(C)c2O1 [DELTA-TOCOTRIENOL] |  |  |  | > 40
CC(C)=CCC/C(C)=C/CC/C(C)=C/CC[C@]1(C)CCc2c3c(cc(C)c2O1)OCN(CCCCC(=O)O)C3 | 11.9 |  |  | 
COc1ccc(CCN2COc3cc4c(c(C)c3C2)O[C@](C)(CC/C=C(\C)CC/C=C(\C)CCC=C(C)C)CC4)cc1OC | 0.84 |  |  | 
CC(C)=CCC/C(C)=C/CC/C(C)=C/CC[C@]1(C)CCc2cc(O)c(CO)c(C)c2O1 | 6.6 |  |  | 
CC(C)=CCC/C(C)=C/CC/C(C)=C/CC[C@]1(C)CCc2c3c(cc(C)c2O1)OCN(CCCCCC(=O)O)C3 | 5.1 |  |  | 

From ChEMBL document CHEMBL2380254, “Optimization of tocotrienols as antiproliferative and antimigratory leads” (Eur J Med Chem, 2013)
